Data from ChEMBL document CHEMBL4371053, “A novel tetrazole analogue of resveratrol is a potent anticancer agent” (Bioorg Med Chem Lett, 2019).

What was measured:
Format in all cases: functional
NCI-H522 = assay: Growth inhibition of human NCI-H522 cells at 10 uM after 48 hrs by sulforhodamine B assay relative to control; settings: NCI-H522, 48 h, values are per cent of control
Procedure, shortened: (§1)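 NCI-60 single-dose screen. Cells exposed to 10⁻⁵ M or to vehicle for 48 h. Growth measured by sulforhodamine B optical density before and after exposure. Reported as percent growth relative to vehicle control and to time-zero cell number; negative values indicate cell kill.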

UACC-62 = assay: Growth inhibition of human UACC62 cells incubated for 48 hrs by sulforhodamine B assay; settings: UACC-62, 48 h
Procedure, shortened: (§2)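 NCI-60 screen run per Rubinstein protocol. Sulforhodamine B optical density was read before and after 48 h exposure to compound or vehicle. The single-dose pass at 10⁻⁵ M reported percent growth relative to vehicle control and time-zero cell number. The five-dose follow-up used 10⁻⁴ to 10⁻⁸ M, giving GI₅₀ as the molar concentration causing 50% growth inhibition.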

HCT-15 = assay: Growth inhibition of human HCT15 cells incubated for 48 hrs by sulforhodamine B assay; settings: HCT-15, 48 h
Procedure, shortened: (§3)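 NCI-60 five-dose study at 10⁻⁴, 10⁻⁵, 10⁻⁶, 10⁻⁷ and 10⁻⁸ M, 48 h incubation. Growth determined from sulforhodamine B optical density before and after exposure, relative to vehicle control and time-zero counts. GI₅₀ is the molar concentration giving 50% growth inhibition.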

KM12 [1] = assay: Growth inhibition of human KM12 cells at 10 uM after 48 hrs by sulforhodamine B assay relative to control; settings: KM12, 48 h, values are per cent of control; procedure, shortened: as §1
MDA-MB-468 = assay: Growth inhibition of human MDA-MB-468 cells incubated for 48 hrs by sulforhodamine B assay; settings: MDA-MB-468, 48 h; procedure, shortened: as §3
K562 = assay: Growth inhibition of human K562 cells incubated for 48 hrs by sulforhodamine B assay; settings: K562, 48 h; procedure, shortened: as §3
DU-145 = assay: Growth inhibition of human DU145 cells at 10 uM after 48 hrs by sulforhodamine B assay relative to control; settings: DU-145, 48 h, values are per cent of control; procedure, shortened: as §1
SK-OV-3 = assay: Growth inhibition of human SKOV3 cells incubated for 48 hrs by sulforhodamine B assay; settings: SK-OV-3, 48 h; procedure, shortened: as §2
SR = assay: Growth inhibition of human SR cells incubated for 48 hrs by sulforhodamine B assay; procedure, shortened: as §2
A549 = assay: Growth inhibition of human A549/ATCC cells incubated for 48 hrs by sulforhodamine B assay; settings: A549, 48 h; procedure, shortened: as §3
MOLT-4 = assay: Growth inhibition of human MOLT4 cells incubated for 48 hrs by sulforhodamine B assay; settings: MOLT-4, 48 h; procedure, shortened: as §3
SF-539 = assay: Growth inhibition of human SF539 cells at 10 uM after 48 hrs by sulforhodamine B assay relative to control; settings: SF-539, 48 h, values are per cent of control; procedure, shortened: as §1
HOP-92 = assay: Growth inhibition of human HOP92 cells incubated for 48 hrs by sulforhodamine B assay; settings: HOP-92, 48 h; procedure, shortened: as §3
KM12 [2] = assay: Growth inhibition of human KM12 cells incubated for 48 hrs by sulforhodamine B assay; settings: KM12, 48 h; procedure, shortened: as §3
A498 = assay: Growth inhibition of human A498 cells incubated for 48 hrs by sulforhodamine B assay; settings: A498, 48 h; procedure, shortened: as §3
SK-MEL-5 [3] = assay: Growth inhibition of human SK-MEL-5 cells incubated for 48 hrs by sulforhodamine B assay; settings: SK-MEL-5, 48 h; procedure, shortened: as §2
ACHN = assay: Growth inhibition of human ACHN cells incubated for 48 hrs by sulforhodamine B assay; procedure, shortened: as §3
Hs-578T = assay: Growth inhibition of human Hs578T cells incubated for 48 hrs by sulforhodamine B assay; procedure, shortened: as §3
OVCAR-3 = assay: Growth inhibition of human OVCAR3 cells at 10 uM after 48 hrs by sulforhodamine B assay relative to control; settings: OVCAR-3, 48 h, values are per cent of control; procedure, shortened: as §1
SK-MEL-5 [4] = assay: Growth inhibition of human SK-MEL-5 cells at 10 uM after 48 hrs by sulforhodamine B assay relative to control; settings: SK-MEL-5, 48 h, values are per cent of control; procedure, shortened: as §1
NCI-H226 = assay: Growth inhibition of human NCI-H226 cells incubated for 48 hrs by sulforhodamine B assay; settings: NCI-H226, 48 h
Procedure, shortened: (§4)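 NCI-60 screen: cells were exposed for 48 h to compound or vehicle, and growth was read as sulforhodamine B optical density before and after exposure. In the single-dose test at 10⁻⁵ M, percent growth was taken relative to vehicle control and time-zero cell number. In the five-dose test (10⁻⁴ to 10⁻⁸ M), GI₅₀ was the molar concentration causing 50% growth inhibition.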

T47D = assay: Growth inhibition of human T47D cells incubated for 48 hrs by sulforhodamine B assay; procedure, shortened: as §4
OVCAR-5 = assay: Growth inhibition of human OVCAR5 cells incubated for 48 hrs by sulforhodamine B assay; settings: OVCAR-5, 48 h; procedure, shortened: as §4
Malme-3M = assay: Growth inhibition of human MALME-3M cells incubated for 48 hrs by sulforhodamine B assay; procedure, shortened: as §4
SN12C = assay: Growth inhibition of human SN12C cells incubated for 48 hrs by sulforhodamine B assay; procedure, shortened: as §4
NCI-H460 = assay: Growth inhibition of human NCI-H460 cells incubated for 48 hrs by sulforhodamine B assay; settings: NCI-H460, 48 h; procedure, shortened: as §4
EKVX = assay: Growth inhibition of human EKVX cells incubated for 48 hrs by sulforhodamine B assay; procedure, shortened: as §4
BT-549 = assay: Growth inhibition of human BT549 cells incubated for 48 hrs by sulforhodamine B assay; settings: BT-549, 48 h; procedure, shortened: as §4
TK-10 = assay: Growth inhibition of human TK10 cells incubated for 48 hrs by sulforhodamine B assay; settings: TK-10, 48 h; procedure, shortened: as §4
OVCAR-8 = assay: Growth inhibition of human OVCAR8 cells incubated for 48 hrs by sulforhodamine B assay; settings: OVCAR-8, 48 h; procedure, shortened: as §4
NCI-H322M = assay: Growth inhibition of human NCI-H322M cells incubated for 48 hrs by sulforhodamine B assay; procedure, shortened: as §4
UACC-257 = assay: Growth inhibition of human UACC257 cells incubated for 48 hrs by sulforhodamine B assay; settings: UACC-257, 48 h; procedure, shortened: as §4
CAKI-1 = assay: Growth inhibition of human Caki1 cells incubated for 48 hrs by sulforhodamine B assay; settings: CAKI-1, 48 h; procedure, shortened: as §4

Structure (SMILES): COc1ccc(/C=C(/c2cc(OC)c(OC)c(OC)c2)c2nnn[nH]2)cc1O
- growth, % of control at 10 µM (NCI-H522): -6.32%
- GI50 (UACC-62): < 0.01 µM
- GI50 (HCT-15): < 0.01 µM
- growth, % of control at 10 µM (KM12 [1]): -1.73%
- GI50 (MDA-MB-468): < 0.01 µM
- GI50 (K562): < 0.01 µM
- growth, % of control at 10 µM (DU-145): 3.41%
- GI50 (SK-OV-3): < 0.01 µM
- GI50 (SR): < 0.01 µM
- GI50 (A549): < 0.01 µM
- GI50 (MOLT-4): < 0.01 µM
- growth, % of control at 10 µM (SF-539): -1.97%
- GI50 (HOP-92): < 0.01 µM
- GI50 (KM12 [2]): < 0.01 µM
- GI50 (A498): < 0.01 µM
- GI50 (SK-MEL-5 [3]): < 0.01 µM
- GI50 (ACHN): < 0.01 µM
- GI50 (Hs-578T): < 0.01 µM
- growth, % of control at 10 µM (OVCAR-3): -8.5%
- growth, % of control at 10 µM (SK-MEL-5 [4]): -54%

Structure (SMILES): COc1ccc(/C(=C/c2ccc3ccccc3c2)c2nnn[nH]2)cc1OC
- GI50 (NCI-H226): > 100 µM
- growth, % of control at 10 µM (NCI-H522): -2.85%
- GI50 (UACC-62): 0.86 µM
- GI50 (HCT-15): 2.92 µM
- growth, % of control at 10 µM (KM12 [1]): 24.5%
- GI50 (MDA-MB-468): 21.5 µM
- GI50 (T47D): 28.2 µM
- GI50 (OVCAR-5): 6.08 µM
- GI50 (Malme-3M): 3.08 µM
- GI50 (SN12C): 9.97 µM
- GI50 (K562): 0.67 µM
- growth, % of control at 10 µM (DU-145): 20.9%
- GI50 (SK-OV-3): 3.63 µM
- GI50 (NCI-H460): 2.81 µM
- GI50 (SR): 2.23 µM
- GI50 (A549): 3.8 µM
- GI50 (EKVX): 18.2 µM
- GI50 (MOLT-4): 4.16 µM
- GI50 (HOP-92): 4.59 µM
- GI50 (BT-549): 10.9 µM
- GI50 (TK-10): 18.5 µM
- GI50 (KM12 [2]): 2.79 µM
- GI50 (OVCAR-8): 7.1 µM
- GI50 (NCI-H322M): 6.88 µM
- GI50 (UACC-257): 56.6 µM
- GI50 (SK-MEL-5 [3]): 4.68 µM
- GI50 (ACHN): 11.3 µM
- GI50 (Hs-578T): 2.23 µM
- growth, % of control at 10 µM (OVCAR-3): -17.3%
- growth, % of control at 10 µM (SK-MEL-5 [4]): 23.5%
- GI50 (CAKI-1): 2.24 µM
